Test results as given in the M2OR odorant receptor database.

Assays:
Conditions in all cases: stereoisomer not certain
[1] = target: T1, OR51I2 (Homo sapiens) (UniProt Q9H344)
T1 sequence (whole entry): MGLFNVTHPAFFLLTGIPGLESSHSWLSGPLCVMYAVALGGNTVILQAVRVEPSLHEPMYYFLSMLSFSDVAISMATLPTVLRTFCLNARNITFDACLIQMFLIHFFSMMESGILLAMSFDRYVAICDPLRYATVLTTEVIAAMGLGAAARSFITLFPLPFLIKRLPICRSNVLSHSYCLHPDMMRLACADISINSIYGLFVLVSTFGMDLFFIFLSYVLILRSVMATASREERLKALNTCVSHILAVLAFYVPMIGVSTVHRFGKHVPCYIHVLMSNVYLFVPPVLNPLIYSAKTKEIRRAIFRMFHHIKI
Outline: (§1)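 Transient luciferase assays in mammalian cell lines were common, though methods varied by source. The values come from published papers and their supplementary material, with extra details from the original authors when needed. Responsive refers to a measured signal the original authors judged statistically different from baseline, and non-responsive (inactive) to the remainder.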

[2] = target: T2, OR51J1 (Homo sapiens) (UniProt Q9H342)
T2 sequence (whole entry): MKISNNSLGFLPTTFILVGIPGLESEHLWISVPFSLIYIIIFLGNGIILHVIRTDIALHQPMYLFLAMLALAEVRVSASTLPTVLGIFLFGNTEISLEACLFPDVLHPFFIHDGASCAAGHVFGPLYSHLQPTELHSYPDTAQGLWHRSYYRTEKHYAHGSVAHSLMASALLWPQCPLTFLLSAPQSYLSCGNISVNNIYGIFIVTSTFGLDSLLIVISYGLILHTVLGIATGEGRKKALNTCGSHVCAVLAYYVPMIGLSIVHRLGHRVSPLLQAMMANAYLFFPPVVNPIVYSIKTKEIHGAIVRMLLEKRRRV
Outline: as §1

[3] = target: T3, OR51L1 (Homo sapiens) (UniProt Q8NGJ5)
T3 sequence (whole entry): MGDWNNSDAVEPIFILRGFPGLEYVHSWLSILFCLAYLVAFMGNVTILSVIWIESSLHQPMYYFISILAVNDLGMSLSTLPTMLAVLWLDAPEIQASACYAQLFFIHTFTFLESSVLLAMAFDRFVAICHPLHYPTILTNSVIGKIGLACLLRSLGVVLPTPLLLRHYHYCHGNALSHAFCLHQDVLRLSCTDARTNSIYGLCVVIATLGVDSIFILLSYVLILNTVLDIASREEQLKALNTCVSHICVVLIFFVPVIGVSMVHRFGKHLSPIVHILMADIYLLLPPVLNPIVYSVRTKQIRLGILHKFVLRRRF
Outline: as §1

[4] = target: T4, OR51M1 (Homo sapiens) (UniProt Q9H341)
T4 sequence (whole entry): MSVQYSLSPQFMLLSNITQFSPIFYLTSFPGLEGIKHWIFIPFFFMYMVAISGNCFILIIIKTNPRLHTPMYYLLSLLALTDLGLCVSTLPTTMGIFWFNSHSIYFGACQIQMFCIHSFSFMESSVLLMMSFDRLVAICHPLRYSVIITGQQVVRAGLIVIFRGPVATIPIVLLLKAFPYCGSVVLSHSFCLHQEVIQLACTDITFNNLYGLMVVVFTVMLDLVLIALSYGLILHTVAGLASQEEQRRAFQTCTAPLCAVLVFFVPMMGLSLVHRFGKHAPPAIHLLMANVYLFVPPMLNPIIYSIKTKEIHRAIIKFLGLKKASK
Outline: as §1

[5] = target: T5, OR51Q1 (Homo sapiens) (UniProt Q8NH59)
T5 sequence (whole entry): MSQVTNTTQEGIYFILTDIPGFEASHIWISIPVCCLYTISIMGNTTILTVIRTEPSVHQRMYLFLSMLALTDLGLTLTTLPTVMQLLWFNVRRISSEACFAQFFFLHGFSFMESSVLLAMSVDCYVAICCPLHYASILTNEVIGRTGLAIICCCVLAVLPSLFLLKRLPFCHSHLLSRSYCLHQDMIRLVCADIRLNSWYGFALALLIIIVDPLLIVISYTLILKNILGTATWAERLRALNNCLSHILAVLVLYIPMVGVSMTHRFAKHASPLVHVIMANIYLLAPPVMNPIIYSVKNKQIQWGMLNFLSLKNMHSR
Outline: as §1

[6] = target: T6, OR51S1 (Homo sapiens) (UniProt Q8NGJ8)
T6 sequence (whole entry): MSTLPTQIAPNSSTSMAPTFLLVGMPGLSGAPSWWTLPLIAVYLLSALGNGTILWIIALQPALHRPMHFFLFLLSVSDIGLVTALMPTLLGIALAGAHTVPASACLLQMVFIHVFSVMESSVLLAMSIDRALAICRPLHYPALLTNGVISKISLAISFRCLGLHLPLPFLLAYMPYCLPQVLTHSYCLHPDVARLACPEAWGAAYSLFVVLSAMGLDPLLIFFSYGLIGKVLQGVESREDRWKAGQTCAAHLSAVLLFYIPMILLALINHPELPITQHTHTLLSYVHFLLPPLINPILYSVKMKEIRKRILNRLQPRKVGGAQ
Outline: as §1

[7] = target: T7, OR51T1 (Homo sapiens) (UniProt Q8NGJ9)
T7 sequence (whole entry): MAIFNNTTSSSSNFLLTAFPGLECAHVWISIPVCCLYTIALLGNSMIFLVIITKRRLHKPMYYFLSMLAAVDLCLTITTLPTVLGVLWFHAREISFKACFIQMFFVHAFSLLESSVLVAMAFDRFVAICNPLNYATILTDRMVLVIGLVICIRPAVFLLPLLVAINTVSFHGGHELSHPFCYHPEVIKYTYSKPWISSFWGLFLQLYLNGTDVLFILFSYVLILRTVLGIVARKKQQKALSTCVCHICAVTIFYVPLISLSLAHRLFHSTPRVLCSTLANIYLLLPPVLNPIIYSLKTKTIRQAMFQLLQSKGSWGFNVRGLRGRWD
Outline: as §1

[8] = target: T8, OR51V1 (Homo sapiens) (UniProt Q9H2C8)
T8 sequence (whole entry): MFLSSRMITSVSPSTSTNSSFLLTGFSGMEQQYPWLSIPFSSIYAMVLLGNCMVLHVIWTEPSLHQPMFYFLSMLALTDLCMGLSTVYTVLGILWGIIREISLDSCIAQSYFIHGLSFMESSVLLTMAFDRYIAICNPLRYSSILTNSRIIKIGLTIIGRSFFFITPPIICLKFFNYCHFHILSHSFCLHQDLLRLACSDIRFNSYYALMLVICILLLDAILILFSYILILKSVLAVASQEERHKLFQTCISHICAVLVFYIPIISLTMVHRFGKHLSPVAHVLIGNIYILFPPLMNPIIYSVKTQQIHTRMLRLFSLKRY
Outline: as §1

[9] = target: T9, OR52A1 (Homo sapiens) (UniProt Q9UKL2)
T9 sequence (whole entry): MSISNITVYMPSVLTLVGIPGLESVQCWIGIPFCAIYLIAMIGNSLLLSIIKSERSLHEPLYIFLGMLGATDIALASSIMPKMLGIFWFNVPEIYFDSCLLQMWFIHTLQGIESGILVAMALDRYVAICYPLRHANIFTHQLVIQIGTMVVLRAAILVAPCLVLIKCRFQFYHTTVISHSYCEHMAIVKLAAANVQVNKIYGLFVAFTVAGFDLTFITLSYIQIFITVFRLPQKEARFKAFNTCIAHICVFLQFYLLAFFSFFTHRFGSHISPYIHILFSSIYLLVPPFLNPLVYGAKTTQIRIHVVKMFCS
Outline: as §1

[10] = target: T10, OR52A4P (Homo sapiens) (UniProt A6NMU1)
T10 sequence (whole entry): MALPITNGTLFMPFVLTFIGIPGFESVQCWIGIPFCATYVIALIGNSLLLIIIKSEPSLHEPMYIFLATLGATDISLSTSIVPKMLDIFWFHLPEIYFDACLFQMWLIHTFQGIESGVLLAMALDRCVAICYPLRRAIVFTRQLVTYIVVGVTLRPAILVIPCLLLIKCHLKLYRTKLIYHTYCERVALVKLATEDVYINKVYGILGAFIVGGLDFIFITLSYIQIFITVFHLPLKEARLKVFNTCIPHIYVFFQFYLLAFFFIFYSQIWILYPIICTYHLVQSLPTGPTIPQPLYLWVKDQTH
Outline: as §1

[11] = target: T11, OR52A5 (Homo sapiens) (UniProt Q9H2C5)
T11 sequence (whole entry): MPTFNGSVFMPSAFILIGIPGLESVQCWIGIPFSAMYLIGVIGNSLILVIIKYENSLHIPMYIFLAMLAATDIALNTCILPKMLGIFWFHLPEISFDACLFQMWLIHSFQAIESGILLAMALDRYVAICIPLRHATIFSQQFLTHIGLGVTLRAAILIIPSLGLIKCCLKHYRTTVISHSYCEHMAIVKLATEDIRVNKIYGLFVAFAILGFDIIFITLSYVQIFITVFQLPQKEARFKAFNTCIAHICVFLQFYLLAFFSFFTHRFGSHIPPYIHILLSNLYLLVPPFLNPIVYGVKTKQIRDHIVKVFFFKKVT
Outline: as §1

[12] = target: T12, OR52B2 (Homo sapiens) (UniProt Q96RD2)
T12 sequence (whole entry): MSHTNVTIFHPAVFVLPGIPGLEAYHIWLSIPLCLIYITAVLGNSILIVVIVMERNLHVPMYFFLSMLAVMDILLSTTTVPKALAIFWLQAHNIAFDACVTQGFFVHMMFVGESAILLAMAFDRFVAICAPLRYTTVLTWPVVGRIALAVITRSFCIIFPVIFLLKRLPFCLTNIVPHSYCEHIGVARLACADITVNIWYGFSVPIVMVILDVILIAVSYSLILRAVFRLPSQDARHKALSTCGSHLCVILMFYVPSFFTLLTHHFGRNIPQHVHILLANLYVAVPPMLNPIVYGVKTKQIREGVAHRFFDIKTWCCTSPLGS
Outline: as §1

[13] = target: T13, OR52B4 (Homo sapiens) (UniProt Q8NGK2)
T13 sequence (whole entry): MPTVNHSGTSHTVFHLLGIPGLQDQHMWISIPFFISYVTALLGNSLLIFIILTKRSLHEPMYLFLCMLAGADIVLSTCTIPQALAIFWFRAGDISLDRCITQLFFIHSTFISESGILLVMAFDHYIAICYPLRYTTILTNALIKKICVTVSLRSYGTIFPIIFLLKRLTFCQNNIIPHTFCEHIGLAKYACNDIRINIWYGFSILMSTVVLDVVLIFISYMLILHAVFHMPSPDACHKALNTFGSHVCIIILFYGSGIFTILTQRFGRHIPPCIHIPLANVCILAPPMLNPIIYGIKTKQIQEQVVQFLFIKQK
Outline: as §1

[14] = target: T14, OR52B6 (Homo sapiens) (UniProt Q8NGF0)
T14 sequence (whole entry): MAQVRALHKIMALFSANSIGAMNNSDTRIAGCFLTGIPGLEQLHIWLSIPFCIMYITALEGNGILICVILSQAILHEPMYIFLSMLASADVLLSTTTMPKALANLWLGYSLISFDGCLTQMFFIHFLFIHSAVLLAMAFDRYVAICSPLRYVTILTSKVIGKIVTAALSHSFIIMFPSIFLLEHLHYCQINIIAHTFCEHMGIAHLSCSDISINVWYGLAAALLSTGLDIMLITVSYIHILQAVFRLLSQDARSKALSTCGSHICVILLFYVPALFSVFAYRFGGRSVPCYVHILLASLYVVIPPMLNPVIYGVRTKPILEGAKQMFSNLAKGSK
Outline: as §1

[15] = target: T15, OR52D1 (Homo sapiens) (UniProt Q9H346)
T15 sequence (whole entry): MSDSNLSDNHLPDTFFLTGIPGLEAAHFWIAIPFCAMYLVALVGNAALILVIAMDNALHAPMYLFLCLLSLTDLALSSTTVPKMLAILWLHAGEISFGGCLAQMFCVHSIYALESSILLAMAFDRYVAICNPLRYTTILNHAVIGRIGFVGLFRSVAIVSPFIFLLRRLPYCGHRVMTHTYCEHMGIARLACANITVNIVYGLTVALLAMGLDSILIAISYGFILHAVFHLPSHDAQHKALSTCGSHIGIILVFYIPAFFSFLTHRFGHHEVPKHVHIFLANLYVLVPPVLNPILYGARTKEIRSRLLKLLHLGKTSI
Outline: as §1

[16] = target: OR52E2 (Homo sapiens) (UniProt Q8NGJ4)
Chain of OR52E2 (Homo sapiens) (Q8NGJ4 whole entry): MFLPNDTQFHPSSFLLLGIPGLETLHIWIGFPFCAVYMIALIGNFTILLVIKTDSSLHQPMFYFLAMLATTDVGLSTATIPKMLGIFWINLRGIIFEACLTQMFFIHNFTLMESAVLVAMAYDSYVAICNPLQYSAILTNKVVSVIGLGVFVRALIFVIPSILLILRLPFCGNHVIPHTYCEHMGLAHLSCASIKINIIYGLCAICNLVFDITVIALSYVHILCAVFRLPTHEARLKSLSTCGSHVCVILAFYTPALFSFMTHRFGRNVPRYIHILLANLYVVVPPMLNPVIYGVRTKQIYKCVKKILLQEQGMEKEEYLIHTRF
Outline: as §1

[17] = target: OR52E4 (Homo sapiens) (UniProt Q8NGH9)
Chain of OR52E4 (Homo sapiens) (Q8NGH9 whole entry): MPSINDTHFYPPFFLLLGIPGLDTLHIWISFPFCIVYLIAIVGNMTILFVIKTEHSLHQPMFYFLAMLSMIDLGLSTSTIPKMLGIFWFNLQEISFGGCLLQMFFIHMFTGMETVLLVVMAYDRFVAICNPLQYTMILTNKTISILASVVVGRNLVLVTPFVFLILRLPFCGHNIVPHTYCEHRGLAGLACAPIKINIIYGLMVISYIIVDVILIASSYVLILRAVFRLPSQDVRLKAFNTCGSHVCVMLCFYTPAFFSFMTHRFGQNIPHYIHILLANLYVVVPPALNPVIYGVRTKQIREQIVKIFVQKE
Outline: as §1

[18] = target: OR52E5 (Homo sapiens) (UniProt Q8NH55)
Chain of OR52E5 (Homo sapiens) (Q8NH55 whole entry): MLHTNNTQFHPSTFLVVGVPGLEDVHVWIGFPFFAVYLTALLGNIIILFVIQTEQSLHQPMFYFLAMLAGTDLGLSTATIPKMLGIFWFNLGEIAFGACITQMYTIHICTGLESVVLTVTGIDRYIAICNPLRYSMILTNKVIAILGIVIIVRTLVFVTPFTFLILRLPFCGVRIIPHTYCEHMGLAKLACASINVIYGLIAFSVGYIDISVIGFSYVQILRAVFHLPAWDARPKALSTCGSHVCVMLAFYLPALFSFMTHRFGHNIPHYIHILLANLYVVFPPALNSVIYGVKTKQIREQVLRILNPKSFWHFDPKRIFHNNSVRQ
Outline: as §1

[19] = target: OR52E6 (Homo sapiens) (UniProt Q96RD3)
Chain of OR52E6 (Homo sapiens) (Q96RD3 whole entry): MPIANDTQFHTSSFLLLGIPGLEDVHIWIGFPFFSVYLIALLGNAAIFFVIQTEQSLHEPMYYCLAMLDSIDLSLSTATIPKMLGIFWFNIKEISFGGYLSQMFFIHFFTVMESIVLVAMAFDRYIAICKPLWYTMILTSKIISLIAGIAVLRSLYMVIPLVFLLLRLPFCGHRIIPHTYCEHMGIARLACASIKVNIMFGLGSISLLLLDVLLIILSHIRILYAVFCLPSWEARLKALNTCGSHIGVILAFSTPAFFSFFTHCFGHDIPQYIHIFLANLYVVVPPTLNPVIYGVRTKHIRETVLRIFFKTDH
Outline: as §1

[20] = target: OR52E1 (Homo sapiens) (UniProt Q8NGJ3)
Chain of OR52E1 (Homo sapiens) (Q8NGJ3 whole entry): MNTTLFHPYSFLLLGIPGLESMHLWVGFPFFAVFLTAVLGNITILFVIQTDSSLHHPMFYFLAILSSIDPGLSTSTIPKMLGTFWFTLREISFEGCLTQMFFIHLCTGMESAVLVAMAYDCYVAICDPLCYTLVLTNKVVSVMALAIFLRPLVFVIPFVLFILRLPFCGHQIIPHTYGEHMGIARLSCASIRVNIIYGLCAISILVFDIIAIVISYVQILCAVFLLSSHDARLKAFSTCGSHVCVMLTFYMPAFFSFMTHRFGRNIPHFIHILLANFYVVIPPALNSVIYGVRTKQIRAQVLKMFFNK
Outline: as §1

Measured: odorant receptor agonist call

CCCCCC1CCCC(=O)O1 (configuration not stated)
active: [15]
inactive: [1] | [2] | [3] | [4] | [5] | [6] | [7] | [8] | [9] | [10] | [11] | [12] | [13] | [14] | [16] | [17] | [18] | [19]

CCCCCCC=CCCC=O
inactive: [1] | [2] | [3] | [4] | [5] | [6] | [7] | [8] | [9] | [11] | [12] | [13] | [14] | [15] | [20] | [16] | [17] | [18] | [19]

CCCCCC(=O)C(C)C(C)=O (configuration not stated)
inactive: [1] | [2] | [3] | [4] | [5] | [6] | [7] | [8] | [9] | [10] | [11] | [12] | [13] | [14] | [15] | [16] | [17] | [18] | [19]
